The values below come from PubChem BioAssay AID588831 (Broad Institute, 2011).

The term AC50 denotes the concentration at which the activity in the assay is half-maximal.

Activity calls are given as the source filed them.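 Rule for the calls: active = compounds lowering dye-labelled HDL uptake whose fitted half-maximal concentration is at most double the top tested dose; inconclusive = flat fit with moderate inhibition, or an unreliable curve fit; inactive = the rest.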

The assay concerns the target Scavenger receptor class B member 1 (Mus musculus) (UniProt Q61009). The assay can be described thus: HDL uptake after compound washout, mSR-BI cells – ldlA[mSR-BI] CHO cells, fluorescence, dry powder, mechanism study for SR-BI HDL uptake inhibitor project, dose response (AID 588831). As to conditions: DiI-HDL uptake after washout. The gist of the method:
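Test system: SR-BI-overexpressing ldlA CHO cell line / Medium: Ham's F12 with 0.5% BSA, 25 mM HEPES pH 7.4 / Probe or stimulus: DiI-HDL at 10 µg/mL / Incubation: 2 h compound pretreatment at 37 °C, 3 h DiI-HDL uptake / Signal: cellular DiI fluorescence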

Chain of Scavenger receptor class B member 1 (Mus musculus) (Q61009 whole entry, looked up): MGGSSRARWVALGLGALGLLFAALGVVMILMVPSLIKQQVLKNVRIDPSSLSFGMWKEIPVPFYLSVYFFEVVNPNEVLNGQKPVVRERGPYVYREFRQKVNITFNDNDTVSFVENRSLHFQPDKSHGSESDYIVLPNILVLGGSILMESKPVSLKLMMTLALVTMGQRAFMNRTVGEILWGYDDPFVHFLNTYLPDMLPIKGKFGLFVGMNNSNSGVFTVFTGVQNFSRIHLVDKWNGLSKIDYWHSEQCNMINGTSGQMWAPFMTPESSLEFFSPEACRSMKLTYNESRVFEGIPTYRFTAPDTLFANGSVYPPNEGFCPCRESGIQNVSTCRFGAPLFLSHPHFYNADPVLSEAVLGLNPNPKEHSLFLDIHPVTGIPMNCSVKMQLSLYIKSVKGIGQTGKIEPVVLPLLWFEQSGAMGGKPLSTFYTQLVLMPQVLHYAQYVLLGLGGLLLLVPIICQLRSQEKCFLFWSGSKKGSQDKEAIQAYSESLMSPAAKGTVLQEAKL

Regarding `C[C@H](C(=O)NC1CCCC1)N(C(=O)Cn1nnc(-c2ccc3c(c2)OCO3)n1)C1CCCCC1`, where the note is “at 35 µM (top of the series)”, the “activity change, negative = inhibition” value was “inactive”.

For the molecule `CCCCCCC1CCC/C1=N\NC(N)=S` (stereo not drawn), the AC50 was 0.987 nM.

In the case of `COCC(=O)N1CCc2cc(-c3csc(NC(=O)c4cc(OC)cc(OC)c4)n3)ccc21`, the AC50 was 315 nM.
